{"source": "PubChem BioAssay", "key": {"[1]": {"target": "Oxysterols receptor LXR-beta (Homo sapiens) (UniProt P55055)", "sequence (P55055 whole entry, looked up, the tested form may be a part)": "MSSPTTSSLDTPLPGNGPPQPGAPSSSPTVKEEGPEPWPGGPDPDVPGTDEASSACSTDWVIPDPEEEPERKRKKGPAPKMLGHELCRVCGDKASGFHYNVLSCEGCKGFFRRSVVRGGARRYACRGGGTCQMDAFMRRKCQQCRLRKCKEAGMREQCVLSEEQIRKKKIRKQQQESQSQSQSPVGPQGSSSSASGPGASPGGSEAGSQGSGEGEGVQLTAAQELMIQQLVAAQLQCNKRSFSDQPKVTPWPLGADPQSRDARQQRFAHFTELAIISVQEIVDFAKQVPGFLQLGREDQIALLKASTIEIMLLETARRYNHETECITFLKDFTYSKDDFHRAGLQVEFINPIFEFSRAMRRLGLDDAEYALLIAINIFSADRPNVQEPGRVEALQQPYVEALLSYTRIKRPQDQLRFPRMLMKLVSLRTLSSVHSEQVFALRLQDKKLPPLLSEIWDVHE", "assay": "nonspecific reporter activation via LXR – cell-based, luminescence, HEK293, H. contortus campaign, counter-screen for hcDAF-12 agonist project, confirmation (AID 743027;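 active = mean percent activation of the reporter above a cutoff set as the average over tested compounds plus their standard deviation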)", "settings": "HEK293 Gal4-LXR tk-luc reporter, 24 h, at 6.8 µM, hits give high values, normalized: DMSO 0%, positive control 100%", "summary_of_the_method": "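Assay system: Gal4-LXR and tk-luc reporter transfected HEK293 cells; Compound: 6.8 µM single dose; Times: one-day compound treatment at 37 °C; Technique: One-Glo luciferase luminescence; Read-out basis: % activation relative to DMSO and positive-control wells; Benchmarks: DMSO low control, positive-control high control; Repeats: three replicates per compound.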"}, "[2]": {"system": "Nuclear hormone receptor DAF-12 (Haemonchus contortus)", "assay": "hcDAF-12 luciferase reporter activation, retest – cell-based, luminescence, HEK293, lit1-tk-luc, triplicate, confirmation (AID 743032;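 active = mean activation across triplicate tests above the threshold derived from the earlier primary screen, cut at about 5.5% in these data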)", "settings": "HEK293 hcDAF-12 lit1-tk-luc reporter, at 6.8 µM, hits give high values, % of Δ7-dafachronic acid response"}, "[3]": {"system": "DAF-12 nuclear receptor (Heterodera glycines), GAL4-LBD fusion", "assay": "hgDAF-12 GAL4 fusion reporter activation, retest – cell-based, luminescence, HEK293, GAL4-LBD fusion, confirmation (AID 743050)", "settings": "HEK293 GAL4-hgDAF12 luciferase reporter, agonist mode; at 6.8 µM; hits give high values; percent of butyrate response"}, "[4]": {"target": "Oxysterols receptor LXR-beta (Homo sapiens) (UniProt P55055)", "assay": "nonspecific reporter activation via LXR – cell-based, luminescence, HEK293, H. glycines campaign, counter-screen for hgDAF-12 agonist project, confirmation (AID 743051;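 active = mean activation of the triplicate above a set limit carried over from the primary screen, none filed active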)", "settings": "HEK293 Gal4-LXR luciferase reporter, 24 h; at 6.8 µM; hits give high values", "summary_of_the_method": "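System: HEK293 cells with Gal4-LXR and tk-luc reporter. Compound dosing: single nominal test compound dose of 6.8 µM. Timing: 3 h cell plating, then 24 h compound exposure at 37 °C. Detection: One-Glo luminescence after 15 min. Read-out basis: percent activation relative to median DMSO and positive-control wells. Benchmarks: DMSO low control, 0.68% final.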"}}, "note": "This is one part of the list. Values without a mark were called inactive. Activity calls are given as the source filed them.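 Rule for the calls, unless noted: active = mean activation over triplicate wells above the hit cutoff derived from the earlier primary screen (cut at about 11% in these data); inactive = the rest.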"}
{"smiles": "CN1CCN(c2ccc(NC(=O)c3ccc4c(c3)OCCO4)cc2Cl)CC1", "values": [{"measurement": "activation", "setting": "[1]", "result": 1.56, "unit": "%"}, {"measurement": "activation", "setting": "[2]", "result": "6.28% (active)"}, {"measurement": "activation", "setting": "[3]", "result": 9.5, "unit": "%"}, {"measurement": "activation", "setting": "[4]", "result": 0.88, "unit": "%"}]}
{"smiles": "Cc1ccnc(Nc2nc3ccccc3s2)n1", "values": [{"measurement": "activation", "setting": "[1]", "result": 1.72, "unit": "%"}, {"measurement": "activation", "setting": "[2]", "result": "18.5% (active)"}, {"measurement": "activation", "setting": "[3]", "result": "15% (active)"}, {"measurement": "activation", "setting": "[4]", "result": 1.12, "unit": "%"}]}
{"smiles": "Cc1cc(OCc2cc(C(=O)NCc3cc(C(C)C)no3)no2)cc(C)c1Cl", "values": [{"measurement": "activation", "setting": "[1]", "result": 0.91, "unit": "%"}, {"measurement": "activation", "setting": "[2]", "result": "7.69% (active)"}, {"measurement": "activation", "setting": "[3]", "result": "20.9% (active)"}, {"measurement": "activation", "setting": "[4]", "result": 0.62, "unit": "%"}]}
{"smiles": "O=C(Nn1c(SCc2ccc([N+](=O)[O-])cc2)nc2ccccc2c1=O)c1ccc(F)cc1", "values": [{"measurement": "activation", "setting": "[3]", "result": "11% (active)"}, {"measurement": "activation", "setting": "[4]", "result": 0.57, "unit": "%"}]}
{"smiles": "Cn1c(=NC(=O)c2ccco2)sc2cccc(F)c21", "values": [{"measurement": "activation", "setting": "[1]", "result": 1.46, "unit": "%"}, {"measurement": "activation", "setting": "[2]", "result": "15% (active)"}, {"measurement": "activation", "setting": "[3]", "result": "22.9% (active)"}, {"measurement": "activation", "setting": "[4]", "result": 0.76, "unit": "%"}]}
{"smiles": "Nc1ccc(C(=O)Nc2ccccc2N)cc1", "values": [{"measurement": "activation", "setting": "[1]", "result": 1.14, "unit": "%"}, {"measurement": "activation", "setting": "[2]", "result": "9.52% (active)"}, {"measurement": "activation", "setting": "[3]", "result": "85.4% (active)"}, {"measurement": "activation", "setting": "[4]", "result": 0.48, "unit": "%"}]}
{"smiles": "c1ccc(Cc2c(-c3ccco3)nc3c4ccccc4ccn23)cc1", "values": [{"measurement": "activation", "setting": "[1]", "result": 1.44, "unit": "%"}, {"measurement": "activation", "setting": "[2]", "result": "15.8% (active)"}, {"measurement": "activation", "setting": "[3]", "result": "16.6% (active)"}, {"measurement": "activation", "setting": "[4]", "result": 0.76, "unit": "%"}]}
{"smiles": "O=C(NCCc1ccc(F)cc1)c1ccc2nccnc2c1", "values": [{"measurement": "activation", "setting": "[3]", "result": "17% (active)"}, {"measurement": "activation", "setting": "[4]", "result": 0.74, "unit": "%"}]}
{"smiles": "Clc1ccc(-c2cc(-c3ccccn3)on2)c(Cl)c1", "values": [{"measurement": "activation", "setting": "[1]", "result": 1.95, "unit": "%"}, {"measurement": "activation", "setting": "[2]", "result": "12.6% (active)"}]}
{"smiles": "Brc1ccc(C2CC(c3ccccc3)=Nc3ccccc3N2)cc1", "note": "(centres undefined)", "values": [{"measurement": "activation", "setting": "[3]", "result": "17.4% (active)"}, {"measurement": "activation", "setting": "[4]", "result": 0.65, "unit": "%"}]}
{"smiles": "O=C(Nc1ccn(Cc2ccccc2)n1)c1cccc(F)c1", "values": [{"measurement": "activation", "setting": "[1]", "result": 1.66, "unit": "%"}, {"measurement": "activation", "setting": "[2]", "result": "7.02% (active)"}, {"measurement": "activation", "setting": "[3]", "result": "15.6% (active)"}, {"measurement": "activation", "setting": "[4]", "result": 0.7, "unit": "%"}]}
{"smiles": "Cn1c(=NC(=O)C2CC2)sc2cc(F)cc(F)c21", "values": [{"measurement": "activation", "setting": "[1]", "result": -0.11, "unit": "%"}, {"measurement": "activation", "setting": "[2]", "result": 5.5, "unit": "%"}, {"measurement": "activation", "setting": "[3]", "result": 5.29, "unit": "%"}, {"measurement": "activation", "setting": "[4]", "result": 0.25, "unit": "%"}]}
{"smiles": "CC1C/C(=N/NC(=O)c2cccs2)CC(C)(C)C1", "note": "(centres undefined)", "values": [{"measurement": "activation", "setting": "[3]", "result": 4.24, "unit": "%"}, {"measurement": "activation", "setting": "[4]", "result": 0.21, "unit": "%"}]}
{"smiles": "CS(=O)(=O)N1CCc2nc(-c3ccccc3)sc2C1", "values": [{"measurement": "activation", "setting": "[3]", "result": 10.3, "unit": "%"}, {"measurement": "activation", "setting": "[4]", "result": 0.56, "unit": "%"}]}
